Published values from different studies.
RET M918T: Proto-oncogene tyrosine-protein kinase receptor Ret (RET, Homo sapiens, UniProt P07949, M918T)
RET V804M: Proto-oncogene tyrosine-protein kinase receptor Ret (RET, Homo sapiens, UniProt P07949, V804M)
RET V804L: Proto-oncogene tyrosine-protein kinase receptor Ret (RET, Homo sapiens, UniProt P07949, V804L)

Structure (SMILES) | target | read-out | technique | tested at | remaining binding [%]
COc1cnc(Nc2cccc(S(N)(=O)=O)c2)nc1N1CCN(c2ccccc2)C(=O)C1 | RET M918T | binding | competition with immobilised ligand | 1 µM | 100
Cc1cnc(Nc2ccc(C(=O)N3CCC(N4CCCC4)CC3)cc2)nc1-c1cc2ccccc2s1 | RET V804M | binding | competition with immobilised ligand | 1 µM | 25
C=CC(=O)N1CCC(C(=O)NCC(=O)N2CCN(c3nc(-c4cnc(N)nc4C(F)F)nc(N4CCOCC4)n3)CC2)CC1 | RET V804M | binding | competition with immobilised ligand | 1 µM | 100
O=C(Nc1ccc(Oc2ccc(F)cc2)cc1)N1CCc2ncccc2[C@H]1c1ccc(F)cc1 | RET M918T | cell-free assay | competition with immobilised ligand | 1 µM | 100
O=C(Nc1c[nH]nc1C(=O)NC1CCNCC1)c1cc(F)cc(F)c1 | RET V804M | binding | competition with immobilised ligand | 1 µM | 99
N[C@@H]1CCN(c2nccc(-c3cnn4ncccc34)n2)C1 | RET M918T | binding |  | 1 µM | 94
O=C(c1ccc(Nc2ncc(Cl)c(-c3cc4ccccc4s3)n2)cc1)N1CCC(N2CCCC2)CC1 | RET V804M | binding | competition with immobilised ligand | 1 µM | 37
F[C@@H]1CCN(c2nccc(-c3cnn4ncccc34)n2)C1 | RET V804L | binding |  | 1 µM | 100
COc1cc(-c2cn(C3CCc4c(F)cccc4N(CC(F)(F)F)C3=O)nn2)ccc1-n1cnc(C)c1 (stereo not shown) | RET M918T | cell-free assay | competition with immobilised ligand | 1 µM | 100
Nc1ncc2c(n1)-c1c([nH]c3ccc(C#CC4CC4)cc13)CCCC2 | RET M918T | binding | competition with immobilised ligand | 1 µM | 100
O=C(c1ccc(Nc2nccc(-c3cc4ccccc4s3)n2)cc1)N1CCC(N2CCCC2)CC1 | RET V804L | binding | competition with immobilised ligand | 1 µM | 80
FC(F)(F)c1ccc2c(c1)nc(-c1cccnc1)n2C1CC1 | RET V804L | cell-free assay | competition with immobilised ligand | 1 µM | 81
COc1ccnn2ncc(-c3ccnc(N(C)C)n3)c12 | RET V804M | binding |  | 1 µM | 100
CN(C(=O)c1ccccc1)c1cc(N(C)c2ccc3c(c2)CCc2ccc(C(=O)NCCN4CCOCC4)cc2C3=O)ccc1F | RET M918T | cell-free assay | competition with immobilised ligand | 1 µM | 100
COc1ncc2cc3ccccc3nc2c1C#N | Proto-oncogene tyrosine-protein kinase receptor Ret (RET, Homo sapiens, UniProt P07949) | cell-free assay | competition with immobilised ligand | 5 µM | 96
COc1cc(-c2cn(C3CCc4ccccc4N(CC(F)(F)F)C3=O)nn2)ccc1-n1ccc(C)n1 (stereo not shown) | RET V804M | cell-free assay | competition with immobilised ligand | 1 µM | 100
CCN1CCN(Cc2ccc(C(=O)Nc3ccc(C)c(Oc4ccc5c(c4)CC(=O)N5)c3)cc2C(F)(F)F)CC1 | RET V804M | binding | competition with immobilised ligand | 1 µM | 67
CN(C)c1nccc(-c2cnn3ncccc23)n1 | RET V804L | binding |  | 1 µM | 99
N#Cc1ccc(Nc2ccc3[nH]c(=O)[nH]c3c2)c(Cl)c1 | RET V804M | cell-free assay | competition with immobilised ligand | 1 µM | 93
